# Laboratory results published in ChEMBL document CHEMBL1126564, “Synthesis and antimicrobial evaluation of a series of 7-[3-amino (or aminomethyl)-4-aryl (or cyclopropyl)-1-pyrrolidinyl]-4-quinolone- and -1,8-naphthyridone-3-carboxylic acids” (1993).
# Assays:
# Format in all cases: functional
# Staphylococcus aureus [1] = assay: Minimum inhibitory concentration against Staphylococcus aureus UC-76
# In short: (§1)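 Standard microdilution method against a panel of five Gram-negative and five Gram-positive bacterial strains. The MIC (µg/mL) was recorded for each strain.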
# Streptococcus pyogenes = assay: Minimum inhibitory concentration against Streptococcus pyogenes C-203; in short: as §1
# Klebsiella pneumoniae = assay: Minimum inhibitory concentration against Klebsiella pneumoniae MGH-2; in short: as §1
# Staphylococcus aureus [2] = assay: Minimum inhibitory concentration against Staphylococcus aureus H-228; in short: as §1
# Enterobacter cloacae = assay: Minimum inhibitory concentration against […] MA-2646; in short: as §1
# Enterococcus faecalis = assay: Minimum inhibitory concentration against […] MGH-2; in short: as §1
# Streptococcus pneumoniae = assay: Minimum inhibitory concentration against Streptococcus pneumoniae SV-1; in short: as §1
# Providencia rettgeri = assay: Minimum inhibitory concentration against Providencia rettgeri M-1771; in short: as §1
# Escherichia coli = assay: Minimum inhibitory concentration against Escherichia coli Vogel; in short: as §1
# Pseudomonas aeruginosa = assay: Minimum inhibitory concentration against Pseudomonas aeruginosa UI-18; in short: as §1
# [3] = Staphylococcus aureus, read-out: MIC
# [4] = Streptococcus pyogenes, read-out: MIC
# [5] = Klebsiella pneumoniae, read-out: MIC
# [6] = Enterobacter cloacae, read-out: MIC
# [7] = Enterococcus faecalis, read-out: MIC
# [8] = Streptococcus pneumoniae, read-out: MIC
# [9] = Providencia rettgeri, read-out: MIC
# [10] = Escherichia coli, read-out: MIC
# [11] = Pseudomonas aeruginosa, read-out: MIC
Structure (SMILES),MIC (Staphylococcus aureus [1]; [3]),MIC (Streptococcus pyogenes; [4]),MIC (Klebsiella pneumoniae; [5]),MIC (Staphylococcus aureus [2]; [3]),MIC (Enterobacter cloacae; [6]),MIC (Enterococcus faecalis; [7]),MIC (Streptococcus pneumoniae; [8]),MIC (Providencia rettgeri; [9]),MIC (Escherichia coli; [10]),MIC (Pseudomonas aeruginosa; [11]),MIC (Staphylococcus aureus [1]),MIC (Streptococcus pyogenes),MIC (Klebsiella pneumoniae),MIC (Staphylococcus aureus [2]),MIC (Enterobacter cloacae),MIC (Enterococcus faecalis),MIC (Streptococcus pneumoniae),MIC (Providencia rettgeri),MIC (Escherichia coli),MIC (Pseudomonas aeruginosa)
COC(=O)c1ccc(C2CN(c3c(F)cc4c(=O)c(C(=O)O)cn(C5CC5)c4c3F)CC2N)cc1 (stereo not given),0.05 µg/mL,0.4 µg/mL,0.8 µg/mL,0.1 µg/mL,0.4 µg/mL,0.4 µg/mL,0.4 µg/mL,1.6 µg/mL,0.4 µg/mL,3.1 µg/mL,–,–,–,–,–,–,–,–,–,–
NC1CN(c2cc3c(cc2F)c(=O)c(C(=O)O)cn3C2CC2)CC1C1CC1 (stereo not given),≤ 0.025 µg/mL,0.1 µg/mL,0.05 µg/mL,0.1 µg/mL,0.1 µg/mL,0.1 µg/mL,0.1 µg/mL,0.1 µg/mL,0.05 µg/mL,0.8 µg/mL,–,–,–,–,–,–,–,–,–,–
NCC1CN(c2c(F)cc3c(=O)c(C(=O)O)cn(C4CC4)c3c2F)CC1c1ccc(N)cc1 (stereo not given),0.025 µg/mL,0.05 µg/mL,0.2 µg/mL,0.1 µg/mL,0.1 µg/mL,0.05 µg/mL,0.05 µg/mL,0.2 µg/mL,0.1 µg/mL,1.6 µg/mL,–,–,–,–,–,–,–,–,–,–
CN(C)c1ccc(C2CN(c3c(F)cc4c(=O)c(C(=O)O)cn(C5CC5)c4c3F)CC2N)cc1 (stereo not given),0.013 µg/mL,0.1 µg/mL,0.2 µg/mL,0.025 µg/mL,0.2 µg/mL,0.1 µg/mL,0.1 µg/mL,0.4 µg/mL,0.2 µg/mL,3.1 µg/mL,–,–,–,–,–,–,–,–,–,–
Nc1c(F)c(N2CC(N)C(c3ccccc3)C2)c(F)c2c1c(=O)c(C(=O)O)cn2C1CC1 (stereo not given),0.006 µg/mL,0.1 µg/mL,0.05 µg/mL,0.013 µg/mL,0.025 µg/mL,0.05 µg/mL,0.05 µg/mL,0.1 µg/mL,0.025 µg/mL,0.8 µg/mL,–,–,–,–,–,–,–,–,–,–
NCC1CN(c2c(F)cc3c(=O)c(C(=O)O)cn(C4CC4)c3c2F)CC1c1ccco1 (stereo not given),0.003 µg/mL,0.013 µg/mL,0.1 µg/mL,0.025 µg/mL,0.05 µg/mL,0.013 µg/mL,0.006 µg/mL,0.1 µg/mL,0.05 µg/mL,0.4 µg/mL,–,–,–,–,–,–,–,–,–,–
NCC1CN(c2nc3c(cc2F)c(=O)c(C(=O)O)cn3C2CC2)CC1c1ccc(N)cc1 (cis isomer),0.025 µg/mL,0.05 µg/mL,0.4 µg/mL,0.2 µg/mL,0.2 µg/mL,0.1 µg/mL,0.05 µg/mL,0.8 µg/mL,0.2 µg/mL,1.6 µg/mL,–,–,–,–,–,–,–,–,–,–
COc1ccccc1C1CN(c2nc3c(cc2F)c(=O)c(C(=O)O)cn3C2CC2)CC1N (cis isomer),–,–,–,–,–,–,–,–,–,> 3.1 µg/mL,0.2 µg/mL,1.6 µg/mL,1.6 µg/mL,0.4 µg/mL,0.8 µg/mL,0.8 µg/mL,0.8 µg/mL,3.1 µg/mL,0.8 µg/mL,–
NCC1CN(c2nc3c(cc2F)c(=O)c(C(=O)O)cn3C2CC2)CC1c1ccc(N)cc1 (trans isomer),–,–,–,–,–,–,–,–,–,–,0.05 µg/mL,0.05 µg/mL,0.2 µg/mL,0.4 µg/mL,0.2 µg/mL,0.1 µg/mL,0.05 µg/mL,0.4 µg/mL,0.2 µg/mL,1.6 µg/mL
CCOC(=O)C1CC1C1CN(c2nc3c(cc2F)c(=O)c(C(=O)O)cn3C2CC2)CC1N (trans isomer),0.4 µg/mL,1.6 µg/mL,3.1 µg/mL,1.6 µg/mL,1.6 µg/mL,1.6 µg/mL,1.6 µg/mL,6.3 µg/mL,1.6 µg/mL,2.5 µg/mL,–,–,–,–,–,–,–,–,–,–
COc1ccc(C2CN(c3c(F)cc4c(=O)c(C(=O)O)cn(C5CC5)c4c3F)CC2N)cc1 (trans isomer),0.013 µg/mL,0.05 µg/mL,0.2 µg/mL,0.025 µg/mL,0.1 µg/mL,0.1 µg/mL,0.05 µg/mL,0.4 µg/mL,0.1 µg/mL,1.6 µg/mL,–,–,–,–,–,–,–,–,–,–
NCc1cccc(C2CN(c3nc4c(cc3F)c(=O)c(C(=O)O)cn4C3CC3)CC2N)c1 (trans isomer),0.4 µg/mL,0.2 µg/mL,0.8 µg/mL,3.1 µg/mL,0.8 µg/mL,0.8 µg/mL,0.2 µg/mL,1.6 µg/mL,0.8 µg/mL,3.1 µg/mL,–,–,–,–,–,–,–,–,–,–
NC1CN(c2nc3c(cc2F)c(=O)c(C(=O)O)cn3C2CC2)CC1c1ccc(O)cc1 (trans isomer),0.1 µg/mL,0.2 µg/mL,0.2 µg/mL,0.4 µg/mL,0.1 µg/mL,0.1 µg/mL,0.2 µg/mL,0.4 µg/mL,0.1 µg/mL,1.6 µg/mL,–,–,–,–,–,–,–,–,–,–
